Data set [1] relates to Canis familiaris. Put plainly: Antiarrhythmic activity in coronary ligated dog assessed as reduction of ventricular ectopic beats to <5% of total ventricular beats at 0.5 mg/kg, iv measured for 5 mins relative to control. The format is functional, Canis lupus familiaris, Heart. More on the design: scale not given: the % may be the effect or the level left.
Data set [2] deals with Mus musculus. Put plainly: Antiarrhythmic activity in Swiss albino mouse assessed as protection against chloroform-induced fibrillation at 100 mg/kg, sc relative to control. The format is functional, Heart. To be noted: route subcutaneous. The method, boiled down:
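Mice (18–25 g) were dosed and exposed to CHCl3 vapor 20 min later until respiration ceased. Presence or absence of ventricular fibrillation was judged through the opened thorax, and protection was scored as the fraction of animals free of fibrillation. A preliminary 100 mg/kg dose was used to estimate doses for the full screen.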

In data set [3] the test system is Mus musculus. The experiment in a line: Toxicity in Swiss albino mouse assessed as induction of ataxia at 100 mg/kg, sc relative to control. It is filed as organism-based. More on the design: dose 100 mg/kg, route subcutaneous. To be noted: in vivo. The method, boiled down: (§1)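 Single preliminary dose of 100 mg/kg. Mice (18–25 g) were watched for overt CNS toxicity signs, including convulsions, ataxia and loss of righting reflex, during the 20 min between treatment and exposure to CHCl3 vapor.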

In data set [4] the test system is Mus musculus. The experiment in a line: Toxicity in Swiss albino mouse assessed as induction of convulsions at 100 mg/kg, sc relative to control. The format is organism-based. On the set-up: dose 100 mg/kg, route subcutaneous. To be noted: in vivo. Put shortly: as §1
In data set [5] the test system is Mus musculus. The experiment in a line: Toxicity in Swiss albino mouse assessed as induction of loss of righting reflex at 100 mg/kg, sc relative to control. It is filed as organism-based. On the set-up: dose 100 mg/kg, route subcutaneous. To be noted: in vivo. The method, boiled down:
as §1

Data set [6] has as its system Mus musculus. The experiment in a line: Antiarrhythmic activity in sc dosed Swiss albino mouse assessed as protection against chloroform-induced fibrillation relative to control. It is filed as functional. To be noted: Heart. Put shortly:
(§2)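 Mice (18–25 g) were dosed and observed for signs of toxicity. Twenty minutes after dosing they were exposed to CHCl3 vapor until respiration ceased, and ventricular fibrillation was scored by inspecting the opened thorax.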

Data set [7] relates to Mus musculus. Put plainly: Antiarrhythmic activity in sc dosed Swiss albino mouse assessed as protection against chloroform-induced fibrillation relative to lidocaine. It is filed as functional, Heart. The method, boiled down: as §2
The test system of data set [8] is Canis familiaris. The experiment in a line: Antiarrhythmic activity in coronary ligated dog assessed as reduction of mean arterial blood pressure at 0.5 mg/kg, iv measured for 5 mins relative to control. The format is functional, Canis lupus familiaris, Artery.
For data set [9], the system named is Canis familiaris. The experiment in a line: Antiarrhythmic activity in coronary ligated dog assessed as reduction of ventricular rates at 0.5 mg/kg, iv measured for 5 mins relative to control. The format is functional, Canis lupus familiaris, Heart.
For data set [10], the system named is Canis familiaris. Put plainly: Antiarrhythmic activity in iv dosed coronary ligated dog assessed as concentration required to reduce ventricular ectopic beats to <5% of total ventricular beats measured for 5 mins. It is filed as functional, Canis lupus familiaris, Heart. The method, boiled down:
(§3)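 Clearing was defined as less than 5% ectopic beats for 5 min, and the infusion was shut off at clearing or when toxicity appeared. Doses are in mmol/kg, reported as means with standard deviations over the experiments.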

In data set [11] the test system is Canis familiaris. The experiment in a line: Toxicity in iv dosed coronary ligated dog assessed as concentration required to cause convulsions. It is filed as organism-based, Canis lupus familiaris. To be noted: in vivo. Put shortly: as §3
Data set [12] relates to Canis familiaris. The experiment in a line: Toxicity in iv dosed coronary ligated dog assessed as concentration required to cause mortality. The format is organism-based, Canis lupus familiaris. To be noted: in vivo. Put shortly: (§4)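 Dogs with ventricular arrhythmias from coronary artery ligation (Harris method) received drug by infusion, with the ectopic beat incidence monitored. Clearing was defined as less than 5% ectopic beats for 5 min. Infusion was stopped at clearing or when toxicity was observed. The dose was recorded at the time of the endpoint. Mortality was noted, including death after the end of infusion.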

The subject of data set [13] is Canis familiaris. Put plainly: Toxicity in iv dosed coronary ligated dog assessed as concentration required to cause mortality measured 87 mins after end of infusion. The format is organism-based, Canis lupus familiaris. To be noted: in vivo, 1.45 h. The method, boiled down:
as §4

A short description of data set [14]: Half life in dog. The format is ADME, organism-based, Canis lupus familiaris. To be noted: in vivo.
A short description of data set [15]: Oral bioavailability in dog. It is filed as ADME, organism-based, Canis lupus familiaris. To be noted: in vivo.
Data set [16] in a line: Half life in human. The format is ADME, organism-based. To be noted: in vivo.

Broadly, the ED50 is the midpoint of the dose-response relation. Consider `Cc1cccc(C)c1NC(=O)[C@@H](C)N.Cl`, for which the Activity in data set [1] is given as 0%; in [2], 10%; in data set [3], 70%; in data set [4], 0%; in data set [5] it was 0%; in [8], 105 Torr. Besides, the values for the Activity in [9], in data set [10] and in data set [11] were 123 bpm, 0.31 mmol/kg and 0.21 mmol/kg, respectively. Also, the ED50 in data set [6] came to 930 µmol/kg. In addition, the “Ratio ED50” value in [7] stood at 0.3.
In the case of `CCc1cccc(CC)c1NC(=O)C(C)N.Cl` (stereo unspecified), the Activity came out at 2% in data set [1]; 20% in data set [2]; 100% in data set [3]; 10% in data set [4]; 0% in data set [5]; 140 Torr in data set [8]. Moreover, the Activity came out at 124 bpm in data set [9], 0.26 mmol/kg in data set [10], 0.23 mmol/kg in [11] and 0.45 mmol/kg in [12]. Further, the ED50 in [6] came to 530 µmol/kg. For the same molecule, in data set [7], the “Ratio ED50” value worked out at 0.5.
Consider `Cc1cc(C)c(NC(=O)CN)c(C)c1.Cl`, for which the Activity in data set [2] was 10%; in data set [3], 100%; in [4], 80%; in data set [5], 0%. Moreover, in data set [6], the 50% effective dose (ED50) is 790 µmol/kg. Further, the “Ratio ED50” value in data set [7] was found to be 0.3.
As to `CCc1cccc(CC)c1NC(=O)CN.Cl`, the Activity in [2] was determined as 10%; in [3], 100%; in data set [4], 0%; in data set [5] it was 0%. The ED50 in data set [6] was 1200 µmol/kg. Moreover, in [7], the “Ratio ED50” value is recorded as 0.2.
As to `CCc1cccc(CC)c1NC(=O)C(N)CC.Cl` (stereo unspecified), the Activity in data set [2] was determined as 100%; in [3] it was 100%; in data set [4], 100%; in data set [5] it was 0%. For the same molecule, the ED50 in [6] came to 230 µmol/kg. The “Ratio ED50” value in [7] was found to be 1.2.
Consider `CCc1cccc(C)c1NC(=O)CN.Cl`, for which the Activity in data set [2] is reported as 20%; in [3], 100%; in [4] it was 0%; in data set [5] it was 0%. Besides, the ED50 in data set [6] worked out at 1300 µmol/kg. For the same molecule, the “Ratio ED50” value in [7] is on record as 0.2.
By half-life is commonly meant the time in which the quantity being followed falls by half. Regarding `Cc1cccc(C)c1NC(=O)CN.Cl`, the Activity in data set [1] amounted to 0%; in [2], 10%; in [3], 0%; in data set [4] it was 0%; in data set [5], 0%; in [8], 85 Torr. Moreover, the Activity in [9] is 123 bpm; in [10], 0.48 mmol/kg; in data set [11], 0.48 mmol/kg; in data set [13] it was 0.56 mmol/kg. Further, the ED50 in data set [6] worked out at 900 µmol/kg. Further, the “Ratio ED50” value in [7] is given as 0.3. This molecule also gave a half-life in data set [14] of 3.7 h.
With `Cc1cccc(C)c1NC(=O)C(N)c1ccccc1.Cl` (stereo unspecified), the Activity amounted to 80% in data set [2], 100% in data set [3], 100% in data set [4] and 100% in data set [5]. The ED50 in [6] came to 220 µmol/kg. The “Ratio ED50” value in data set [7] came out at 1.2.
The molecule `CCC(N)C(=O)Nc1c(C)cccc1C.Cl` (stereo unspecified) had a half-life in data set [14] of 1.5 h.
Take `CCN(CC)CC(=O)Nc1c(C)cccc1C.Cl`: the Activity is 4% in data set [1]; 100% in data set [2]; 100% in data set [3]; 100% in [4]; 100% in [5]; 101 Torr in [8]. Moreover, the Activity came out at 133 bpm in data set [9], 0.21 mmol/kg in data set [10] and 0.27 mmol/kg in data set [11]. The ED50 in data set [6] was determined as 260 µmol/kg.
On to `Cc1cccc(C)c1NC(=O)[C@H](C)N.Cl`, for which the Activity is 0% in data set [1]; 0% in data set [2]; 0% in [3]; 0% in data set [4]; 0% in [5]; 85 Torr in data set [8]. Besides, the Activity in [9] was 99 bpm; in data set [10] it was 0.11 mmol/kg. Also, the ED50 in data set [6] stood at 3100 µmol/kg. For the same molecule, the “Ratio ED50” value in [7] stood at 0.1.
Broadly, the bioavailability is dose-corrected exposure relative to a reference, in per cent. As to `Cc1cccc(C)c1NC(=O)C(C)N.Cl` (racemic) [TOCAINIDE HYDROCHLORIDE], the Activity in data set [1] is given as 2%; in data set [2] it was 20%; in [3], 10%; in [4], 0%; in data set [5], 0%; in [8], 108 Torr. Further, the values for the Activity in [9], in [10] and in data set [11] were 148 bpm, 0.32 mmol/kg and 0.3 mmol/kg, respectively. Further, the ED50 in data set [6] is 1300 µmol/kg. The “Ratio ED50” value in data set [7] worked out at 0.2. The figures for the half-life in data set [14] and in [16] were 4.7 h and 11 h, respectively. The bioavailability in [15] is 80%.

Values taken from ChEMBL document CHEMBL3244390, “New antiarrhythmic agents. 1. Primary alpha-amino anilides” (J Med Chem, 1979).
